# SR-BI HDL uptake: blocks mouse SR-BI lipid uptake from DiI-HDL. ldlA[mSR-BI] CHO cells, DiI-HDL uptake fluorescence, 3 h. inhibition, % at 12.5 µM. 0.96% of 320,000 active. AID 488896;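 active = mean replicate inhibition of at least 70% and a set share of replicates each scoring 70 or more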;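 note: 0% = median of neutral control wells and 100% = median of positive control wells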
# Vif imaging: blocks HIV Vif function; inhibition, % at 7.49 µM; 0.35% of 340,000 active; HEK293T cells, Vif self-association by quenched fluorescence, imaging, 24 h; in the data active = inhibition above about 50%, passing the limit was not always enough
# PKA-R1A activ: PKA-R1A complex activation. 0.083% of 340,000 active. PKA-R1A dissociation, Cy5-IP20 fluorescence polarization; scaled: DMSO 0%, 113 µM cGMP 100%. activation, % at 11.4 µM. P00514+P68181. AID 504707;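 active = percent activation above the mean of all tested compounds plus 3 SD, cut at about 19% in these data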;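 note: higher means more PKAc released from R1A so a rise in polarization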
# PKA-R2B activ: activates the human PKA-R2B holoenzyme complex; P22694+P31323; PKA-R2B holoenzyme dissociation, Cy5-IP20 fluorescence polarization; R2B truncated from residue 108, S112A mutant; 0% DMSO only, 100% 113 µM cGMP; activation, % at 11.4 µM; 0.079% of 340,000 active; AID 504700;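 active = activation above a cutoff set at the mean over all compounds plus 3 SD, cut at about 18% in these data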;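 note: higher means more holoenzyme dissociation and a rise in polarization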
# Target sequence (P31323 whole entry, looked up, other chains not shown, the tested form may be a part): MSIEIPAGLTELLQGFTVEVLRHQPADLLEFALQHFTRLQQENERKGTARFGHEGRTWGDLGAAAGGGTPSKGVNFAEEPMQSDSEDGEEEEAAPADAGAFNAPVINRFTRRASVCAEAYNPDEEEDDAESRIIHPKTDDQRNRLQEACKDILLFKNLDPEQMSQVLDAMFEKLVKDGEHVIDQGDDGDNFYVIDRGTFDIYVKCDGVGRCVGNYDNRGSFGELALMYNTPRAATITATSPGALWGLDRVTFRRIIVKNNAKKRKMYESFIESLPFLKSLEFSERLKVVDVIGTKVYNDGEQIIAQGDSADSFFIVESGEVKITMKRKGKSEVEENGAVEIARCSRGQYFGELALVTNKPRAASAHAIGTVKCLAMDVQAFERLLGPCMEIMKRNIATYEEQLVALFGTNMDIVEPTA
# SR-BI uptake up: SR-BI HDL lipid transfer activation. CHO ldlA[mSR-BI] cells, DiI-HDL uptake fluorescence, 3 h; 100 = double the neutral-control signal. activation, % at 12.5 µM. 0.096% of 320,000 active. AID 504775;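 active = mean replicate activation of at least 60% and every replicate at or above 60%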;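 note: 0% = median plate neutral-control signal and 100% = twice that signal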
#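 Material: SR-BI-overexpressing, LDLR-lacking CHO cells | Dosing: Single compound concentration, delivered by pin transfer | Probe or stimulus: Labelled HDL, 10 µg/mL | Signal: Bottom-read cell fluorescence after medium removal, ex 550/em 595 nm | Schedule: 3 h, 37 °C | Evaluation: HDL uptake via cellular fluorescence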
# Numbers without * were called inactive; ? = inconclusive; . = no result shown. Most compounds without a hit are left out; they make up all but 1.4% or so of the library.
SMILES,SR-BI HDL uptake,Vif imaging,PKA-R1A activ,PKA-R2B activ,SR-BI uptake up
O=C(CN1c2ccccc2Sc2ccccc21)NNC(=S)Nc1ccc(Cl)cc1Cl,75.9*,-16.9,-16.9,-7.9,-75.9
O=C(CSc1ccc(-c2nc3ccccc3[nH]2)cn1)Nc1ccc2c(c1)OCCO2,5.9,55.0*,-0.3,3.6,-5.9
COC(=O)CC/C(O)=C1\C(=O)CC(C)(C)CC1=NCc1nc2ccccc2[nH]1,-5.3,77.2*,-5.8,1.2,5.3
O=C(NCc1cccs1)c1cccc2c(-c3ccc(F)c(F)c3)coc12,.,-12.1,.,.,.
COc1cc(Cl)ccc1OC1(C)CCN(Cc2ccc(-c3ccccn3)cc2)C1 (centres undefined),.,12.7,.,.,.
O=C(Nc1cccc(-c2nc3cccnc3s2)c1)c1ccco1,3.2,96.5*,-14.2,-14.2,-3.2
Cc1cc(/C=N\NC(=O)c2cccs2)c(C)n1-c1ccc2ncccc2c1,73.3*,-13.8,8.7,0.1,-73.3
O=C/C(=C\Nc1ccccn1)c1nc2cc(Cl)ccc2o1,-3.7,61.0*,-10.4,-2.1,3.7
CN1CCN(NC(=S)Nc2ccc(OC(F)F)cc2)CC1,-5.7,0.8,-5.4,4.2,5.7
COc1cccc2c1C(=O)c1c(O)c3c(c(O)c1C2=O)C[C@@](O)(C(=O)CO)C[C@@H]3OC1CC(N)C(O)C(C)O1 (some centres undefined),-21.4,-6.4,5.8,-14.2,21.4
CC(C)(C)c1cc(C(=O)N/N=C/c2ccc(F)cc2)n(-c2ccccc2)n1,58.5,.,-6.9,-6.9,-58.5
CSCCC(NC(=O)c1ccccc1Cl)C(=O)NNC(=O)c1ccccc1O (centres undefined),47.0,-1.2,5.9,-12.6,-47.0
N#Cc1cc2nc(O)c(O)nc2cc1[N+](=O)[O-],-12.7,51.1*,-4.7,8.5,12.7
O=C(c1ccc(Br)c(S(=O)(=O)N2CCOCC2)c1)N1CCN(C/C=C/c2ccccc2)CC1,11.5,-3.1,2.5,0.8,-11.5
O=[N+]([O-])c1ccc2nc(-c3ccc(Cl)cc3)n(OCc3ccccc3)c2c1,80.7*,-13.2,4.1,7.6,-80.7
CCCCNc1c(-c2cccc(-c3ccc(OC)cc3)c2)nc2ccc(C)cn12,44.4,-0.1,-1.3,-7.5,-44.4
Cc1ccc(-c2cc(C(F)F)nc(NCC3CCCO3)n2)cc1 (centres undefined),-223.5,-8.0,-10.2,-9.3,223.5*
O=C(NCC(=O)N(c1ccccc1)C(C(=O)NC1CCCCC1)c1cccnc1)c1ccco1 (centres undefined),-14.9,14.2,10.9,1.2,14.9
CC1CCCC(C)N1C(=O)CSc1nnc(COc2ccccc2)n1-c1ccccc1 (centres undefined),19.2,-4.2,2.7,1.5,-19.2
CNC(=O)C(=O)NCC1OCCN1S(=O)(=O)c1ccc(OC)c(OC)c1 (centres undefined),-11.4,-1.6,-1.2,-0.4,11.4
CC(=O)c1cccc(Nc2nc(-c3ccccc3)cs2)c1,75.0*,-0.4,-3.8,-10.2,-75.0
O=C(c1cc(-c2ccncc2)nc2ccccc12)N1CCN(Cc2ccccc2)CC1,-0.7,50.6*,-1.7,-5.1,0.7
COc1ccc(-c2cn3c(C)c(C(=O)Nc4cc(NC(C)=O)ccc4OC)sc3n2)cc1,75.5*,-6.0,4.1,3.8,-75.5
COc1ccc(CC(N)c2csc(NC(=O)c3cc(C(C)(C)C)oc3C)n2)cc1 (centres undefined),.,-12.3,.,.,.
CN1C(=O)CSc2ccc(NC(=O)N3CCN(c4ccccc4)CC3)cc21,77.5*,-0.7,-2.8,4.1,-77.6
SMILES,SR-BI HDL uptake,Vif imaging,PKA-R1A activ,PKA-R2B activ,SR-BI uptake up
CCc1c(C)nc2cc(-c3ccc(OC)c(OC)c3)nn2c1NCC1CC1,88.8*,-0.7,-14.8,-5.1,-88.8
O=C(Nc1ccc2nc(C(F)(F)F)[nH]c2c1)[C@@H]1O[C@H](CO)[C@@H](O)[C@H]1O,.,5.4,.,.,.
Cc1ccc(Nc2cc(C)nc(-c3ccccc3O)n2)cc1,49.9,-6.9,-8.6,-2.4,-49.9
CCOc1ccccc1NC(=O)C1C2CCC3C(CCC21)C3(Cl)Cl (centres undefined),73.0*,-5.0,-9.0,-5.5,-73.0
COc1cccc(-c2nc(-c3ccc(NC(=O)Cc4ccccc4OC)cc3)no2)c1,78.3*,-4.5,-14.3,-1.9,-78.3
O=C(COc1cc(F)ccc1[N+](=O)[O-])Nc1cc(S(=O)(=O)N2CCCC2)ccc1Cl,75.0*,-14.1,-8.4,-10.2,-75.0
CCOc1ccc(S(=O)(=O)Nc2cccc(C(=O)N(C)CC(=O)Nc3ccc(OC)cc3)c2)cc1,4.2,72.3*,8.0,-5.7,-4.2
CCOC1=C2[C@@H](CN(S(=O)(=O)c3ccc(C)cc3)[C@H]2c2ccc(CC)cc2)[C@H]2C(=O)N(C)C(=O)[C@H]2C1,.,-2.6,.,.,.
CCOc1cc(/C=C/C(=O)OCC(=O)NC2CCS(=O)(=O)C2)ccc1OCc1ccccc1 (centres undefined),73.5*,-3.8,-10.8,2.8,-73.4
COCCNc1nc(NCc2ccc(C(C)C)cc2)c2sccc2n1,.,-6.2,.,.,.
COc1ccccc1NC(=O)Nc1nc(CC(=O)Nc2ccc(N(C)C)cc2)cs1,90.7*,15.7,-12.5,-0.7,-90.7
CSc1nnnn1-c1c(C)cccc1C,-16.5,50.8*,-19.2,-11.8,16.5
CCC(=NNC(=O)c1ccc2c(c1)nc(C)n2CC)c1cc(F)ccc1O,114.5*,3.3,-1.1,0.1,-114.5
Cc1ccc(NC(=O)CN2CCCC2c2cccn2C)cc1C (centres undefined),13.0,-4.1,-6.0,-12.8,-13.0
Cc1occc1C(=O)NNC(=O)c1ccc(Br)o1,-5.8,-5.1,2.8,-2.9,5.8
COc1ccc(N2CCN(C(=O)C(=O)c3c(C)n(C)c4ccccc34)CC2)cc1,-1.9,1.8,4.0,6.8,1.9
Cc1ccccc1CN1C(=O)[C@@H]2Cc3c([nH]c4ccccc34)C(C)(C)N2C1=O,66.8,104.6*,7.5,-12.4,-66.8
C[C@H]1CN(c2ccc(Br)cc2)C(=O)[C@@H]1CC(=O)Nc1ccccc1,.,-3.4,2.3,1.8,.
CCCCCCC(=O)Nc1ccc(C(=O)N/N=C/c2cccnc2)cc1,?,-16.3,-8.0,-4.2,-76.1
CCn1c(CNC(=O)c2ccccc2F)nnc1SCC(=O)NC1CCCCC1,-7.4,-15.2,-5.2,1.2,7.4
COc1ccccc1/C=C/C(=O)Nc1cccc(C(C)=O)c1,75.9*,-5.3,-5.0,-3.2,-75.9
CCc1ccc(/C=N/NC(=O)c2cc(-c3ccccc3OC)nc3ccccc23)s1,.,-3.1,-8.5,2.1,.
Cc1ccc(C)c(S(=O)(=O)NNC(=O)c2sc(NS(=O)(=O)c3ccccc3)nc2C)c1,-18.5,-2.0,-7.1,-15.1,18.5
Cc1ccc(NC(=O)N2CCCCC2)cc1[N+](=O)[O-],-0.1,-5.8,-8.7,-5.6,0.1

# Screens as filed in PubChem.
